Assay [1] can be described thus: (§1) Growth inhibition against MDA-453 breast cancer cells. In kind it is functional, cell-based. The conditions noted are these: Homo sapiens, Cancer cell lines. An outline of the steps: (§2)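 MDA-453 cells seeded at 500 per well and kept in IMEM with 10% fetal bovine serum at 37 °C under 5% CO₂. Inhibitor dilutions were added, with fresh drug solution each day for 5 days. Growth was read by MTT (0.5 mg/mL, 4 h), then medium removed and dissolved cells read at 570 nm. Results are expressed as percent of no-drug control.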

The target in assay [2] is Growth factor receptor-bound protein 2 (Homo sapiens, UniProt P62993). In words: Inhibition against Growth factor receptor bound protein 2 binding using ELISA technique. Summed up: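 Competition ELISA: biotinylated SHC-derived Grb2 SH2-binding phosphopeptide bound at 20 ng/mL to plates overnight, then blocked with 5% BSA in TBS. Recombinant Grb2 SH2-GST fusion was preincubated with serial inhibitor dilutions, then added. After washing with 0.1% BSA/TBS, bound protein was detected with anti-GST and alkaline phosphatase-conjugated secondary, using p-nitrophenyl phosphate colorimetry. Each compound had at least three determinations, with a positive control.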
Chain of Growth factor receptor-bound protein 2 (P62993 whole entry, the tested form may be a part): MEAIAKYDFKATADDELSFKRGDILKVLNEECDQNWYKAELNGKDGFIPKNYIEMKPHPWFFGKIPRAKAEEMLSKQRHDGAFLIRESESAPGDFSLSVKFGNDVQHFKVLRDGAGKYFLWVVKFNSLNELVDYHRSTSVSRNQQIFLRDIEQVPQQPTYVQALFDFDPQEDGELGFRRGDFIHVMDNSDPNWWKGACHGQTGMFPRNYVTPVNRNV

A further assay has as its system MDA-MB-453. The description is as §1. In kind it is functional, cell-based. The conditions noted are these: Homo sapiens. An outline of the steps:
as §2

pIC50: −log10 of the molar value.

As for `NC(=O)C[C@H](NC(=O)C1(NC(=O)[C@H](Cc2ccc(CP(=O)(O)O)cc2)NC(=O)C(=O)O)CCCCC1)C(=O)NCCCC1=c2ccccc2=CCC1`, in assay [1], the pIC50 was 5.30.

On to `NC(=O)C[C@@H]1NC(=O)C2(CCCCC2)NC(=O)[C@@H](CC(=O)O)[C@@H](c2ccc(CP(=O)(O)O)cc2)/C=C/C[C@@H](CC2=c3ccccc3=CCC2)CNC1=O`, for which the pIC50 is 8.70 in assay [2] and 6.10 in the assay with MDA-MB-453.

As for `CC1(C)NC(=O)[C@@H](CC(=O)O)[C@@H](c2ccc(CP(=O)(O)O)cc2)/C=C/C[C@@H](CC2=c3ccccc3=CCC2)CNC(=O)[C@H](CC(N)=O)NC1=O`, the pIC50 was 8.10 in assay [2] and 5.10 in the assay on MDA-MB-453.

On to `NC(=O)C[C@@H]1NC(=O)C2(CCCCC2)NC(=O)C[C@@H](c2ccc(CP(=O)(O)O)cc2)C/C=C/C[C@@H](Cc2cccc3ccccc23)CNC1=O`, for which the pIC50 in assay [2] is less than 5.00; in the assay with MDA-MB-453, less than 4.30.

`NC(=O)C[C@@H]1NC(=O)C2(CCCCC2)NC(=O)C[C@@H](c2ccc(CP(=O)(O)O)cc2)/C=C/C[C@@H](CC2=c3ccccc3=CCC2)CNC1=O` showed a pIC50 in assay [2] of 7.70.

These data come from ChEMBL document CHEMBL1145101, “Macrocyclization in the design of Grb2 SH2 domain-binding ligands exhibiting high potency in whole-cell systems” (J Med Chem, 2003).
